Experimental data taken from ChEMBL document CHEMBL1156901, “Novel matrix metalloproteinase inhibitors derived from quinoxalinone scaffold (Part I)” (Bioorg Med Chem, 2010).
Calls of active or inactive are those of the source. The calls are words filed in the database; no cut-off is given here.

How the values were obtained:
[1] = target: 72 kDa type IV collagenase (Homo sapiens, UniProt P08253); assay: Inhibition of MMP2
Summary of the method: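 Gelatinase A (MMP-2) with succinylated gelatin substrate and inhibitor in 50 mM sodium borate, pH 8.5, incubated 30 min at 37 °C. 0.03% trinitrobenzenesulfonic acid then added for a further 20 min. Absorbance read at 450 nm.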

[2] = target: Aminopeptidase N (Sus scrofa) (UniProt P15145); assay: Inhibition of APN assessed as substrate hydrolysis by UV/vis spectrophotometer
Aminopeptidase N (Sus scrofa), sequence (P15145 whole entry, looked up): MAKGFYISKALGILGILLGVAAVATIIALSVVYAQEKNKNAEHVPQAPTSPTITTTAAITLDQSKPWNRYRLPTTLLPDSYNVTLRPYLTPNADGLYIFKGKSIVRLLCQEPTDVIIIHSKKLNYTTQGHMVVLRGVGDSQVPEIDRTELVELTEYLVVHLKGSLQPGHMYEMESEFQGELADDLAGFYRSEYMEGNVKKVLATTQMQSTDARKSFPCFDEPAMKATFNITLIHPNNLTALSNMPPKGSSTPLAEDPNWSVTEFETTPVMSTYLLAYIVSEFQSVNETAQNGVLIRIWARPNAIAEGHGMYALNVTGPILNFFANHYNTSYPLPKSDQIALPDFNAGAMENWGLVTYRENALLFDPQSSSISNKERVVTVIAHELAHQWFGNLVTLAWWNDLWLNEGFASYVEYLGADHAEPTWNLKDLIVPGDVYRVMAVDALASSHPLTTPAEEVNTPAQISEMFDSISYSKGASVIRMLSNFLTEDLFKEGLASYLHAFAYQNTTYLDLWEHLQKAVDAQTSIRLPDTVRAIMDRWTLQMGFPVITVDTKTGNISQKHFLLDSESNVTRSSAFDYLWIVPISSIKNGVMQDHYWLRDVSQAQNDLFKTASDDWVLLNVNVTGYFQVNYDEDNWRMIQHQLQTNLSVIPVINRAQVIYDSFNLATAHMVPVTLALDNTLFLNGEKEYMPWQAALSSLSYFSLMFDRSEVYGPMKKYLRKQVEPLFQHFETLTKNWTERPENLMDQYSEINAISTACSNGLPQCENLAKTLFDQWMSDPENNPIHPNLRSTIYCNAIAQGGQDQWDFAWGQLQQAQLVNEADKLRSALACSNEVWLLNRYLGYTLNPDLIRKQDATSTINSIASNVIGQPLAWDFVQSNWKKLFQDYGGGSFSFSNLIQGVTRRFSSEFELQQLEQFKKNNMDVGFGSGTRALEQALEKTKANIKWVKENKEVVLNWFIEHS

HL-60 = assay: Antiproliferative activity against human HL60 cells after 48 hrs by MTT assay; assay type: functional, cell-based
Summary of the method: (§1)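 RPMI1640 with 10% FBS, 37 °C, 5% CO2. Cells seeded at 10,000 per well and grown 4 h in complete medium. Compound added at 1600, 800, 400, 200 or 100 µg/ml for 48 h. 0.5% MTT then added for 4 h, formazan dissolved in DMSO over 15 min, OD read at 570 nm. IC50 taken as concentration giving 50% growth inhibition.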

K562 = assay: Antiproliferative activity against human K562 cells after 48 hrs by MTT assay; assay type: functional, cell-based; summary of the method: as §1
SK-OV-3 = assay: Antiproliferative activity against human SKOV3 cells after 48 hrs by MTT assay; assay type: functional, cell-based; settings: SK-OV-3, 48 h; summary of the method: as §1

72 kDa type IV collagenase, sequence (P08253 whole entry): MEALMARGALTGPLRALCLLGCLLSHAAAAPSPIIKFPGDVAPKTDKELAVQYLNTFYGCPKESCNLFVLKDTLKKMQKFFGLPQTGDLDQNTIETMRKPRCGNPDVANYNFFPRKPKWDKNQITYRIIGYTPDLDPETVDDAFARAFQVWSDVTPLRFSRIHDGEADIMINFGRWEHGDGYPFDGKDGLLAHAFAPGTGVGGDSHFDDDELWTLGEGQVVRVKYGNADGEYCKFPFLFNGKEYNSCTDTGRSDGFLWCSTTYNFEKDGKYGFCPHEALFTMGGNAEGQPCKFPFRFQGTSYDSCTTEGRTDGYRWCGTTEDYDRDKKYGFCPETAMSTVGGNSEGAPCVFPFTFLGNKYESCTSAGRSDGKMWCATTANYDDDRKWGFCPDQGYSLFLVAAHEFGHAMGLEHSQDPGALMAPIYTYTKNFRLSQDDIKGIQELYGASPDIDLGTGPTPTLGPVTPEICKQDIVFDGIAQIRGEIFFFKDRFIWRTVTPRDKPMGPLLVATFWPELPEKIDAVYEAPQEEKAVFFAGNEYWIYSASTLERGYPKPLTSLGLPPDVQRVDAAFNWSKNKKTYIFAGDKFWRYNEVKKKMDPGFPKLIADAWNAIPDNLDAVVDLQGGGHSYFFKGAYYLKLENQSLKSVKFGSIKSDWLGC

Row | Compound | IC50 [1] | IC50 [2] | IC50 (SK-OV-3) | Activity (HL-60) | Activity (K562)
1 | COC(=O)CCCNC(=O)[C@H](Cc1ccccc1)NC(=O)Cn1c(=O)c(C)nc2ccccc21 | 2760 µM | Not Active | – | – | –
2 | COC(=O)C(CC(C)C)NC(=O)[C@@H](Cc1ccccc1)NC(=O)Cn1c(=O)c(C)nc2ccccc21 (stereo not given in full) | 1750 µM | Not Active | – | – | –
3 | Cc1nc2ccccc2n(CC(=O)N[C@@H](Cc2ccccc2)C(=O)Nc2ccc(F)cc2)c1=O | 124 µM | Not Active | – | – | –
4 | Cc1cccc(NC(=O)[C@H](Cc2ccccc2)NC(=O)Cn2c(=O)c(C)nc3ccccc32)c1 | 6460 µM | Not Active | – | – | –
5 | Cc1nc2ccccc2n(CC(=O)N[C@@H](Cc2ccccc2)C(=O)Nc2ccc(F)c(Cl)c2)c1=O | 1360 µM | Not Active | – | – | –
6 | CCCCNC(=O)[C@H](Cc1ccccc1)NC(=O)Cn1c(=O)c(C)nc2ccccc21 | 106 µM | Not Active | – | – | –
7 | COC(=O)CCCCCNC(=O)[C@H](Cc1ccccc1)NC(=O)Cn1c(=O)c(C)nc2ccccc21 | 11500 µM | Not Active | – | – | –
8 | Cc1nc2ccccc2n(CC(=O)N[C@@H](Cc2ccccc2)C(=O)Nc2ccc(Cl)cc2)c1=O | 624 µM | Not Active | – | – | –
9 | Cc1nc2ccccc2n(CC(=O)N[C@@H](Cc2ccccc2)C(=O)Nc2ccc(Br)cc2)c1=O | 2000 µM | Not Active | – | – | –
10 | Cc1nc2ccccc2n(CC(=O)N[C@@H](Cc2ccccc2)C(=O)NC(C)C)c1=O | 9430 µM | Not Active | – | – | –

Further lines, with some results ahead:

Row | IC50 [1] | IC50 [2] | IC50 (SK-OV-3) | Compound | Activity (HL-60) | Activity (K562)
11 | 30 µM | Not Active | – | Cc1nc2ccccc2n(CC(=O)N[C@@H](Cc2ccccc2)C(=O)Nc2cccnc2)c1=O | – | –
12 | 10.5 µM | Not Active | 1980 µM | Cc1ccc(NC(=O)[C@H](Cc2ccccc2)NC(=O)Cn2c(=O)c(C)nc3ccccc32)cc1 | inactive | inactive
13 | 26.2 µM | Not Active | 3020 µM | Cc1nc2ccccc2n(CC(=O)N[C@@H](Cc2ccccc2)C(=O)Nc2ccc(Cl)c(Cl)c2)c1=O | inactive | inactive
14 | 5.6 µM | Not Active | 210 µM | COc1ccc(/C=C/C(=O)N2C[C@@H](NC(=O)c3cccnc3)C[C@H]2C(=O)NO)cc1OC | – | –
15 | 24.2 µM | Not Active | – | Cc1nc2ccccc2n(CC(=O)N[C@@H](Cc2ccccc2)C(=O)Nc2ccc(F)c(F)c2)c1=O | – | –
16 | 58.1 µM | Not Active | – | Cc1nc2ccccc2n(CC(=O)N[C@@H](Cc2ccccc2)C(=O)Nc2ccccc2)c1=O | – | –
17 | 56.6 µM | Not Active | – | CCCNC(=O)[C@H](Cc1ccccc1)NC(=O)Cn1c(=O)c(C)nc2ccccc21 | – | –
18 | 105 µM | Not Active | – | CCN(CC)C(=O)[C@H](Cc1ccccc1)NC(=O)Cn1c(=O)c(C)nc2ccccc21 | – | –
19 | 37.3 µM | Not Active | – | Cc1ccccc1NC(=O)[C@H](Cc1ccccc1)NC(=O)Cn1c(=O)c(C)nc2ccccc21 | – | –
